In the M2OR odorant receptor database:

Experiments:
Settings in all cases: stereoisomer not certain
[1] = biological target: T1, UniProt L7MU75
T1 sequence (whole entry): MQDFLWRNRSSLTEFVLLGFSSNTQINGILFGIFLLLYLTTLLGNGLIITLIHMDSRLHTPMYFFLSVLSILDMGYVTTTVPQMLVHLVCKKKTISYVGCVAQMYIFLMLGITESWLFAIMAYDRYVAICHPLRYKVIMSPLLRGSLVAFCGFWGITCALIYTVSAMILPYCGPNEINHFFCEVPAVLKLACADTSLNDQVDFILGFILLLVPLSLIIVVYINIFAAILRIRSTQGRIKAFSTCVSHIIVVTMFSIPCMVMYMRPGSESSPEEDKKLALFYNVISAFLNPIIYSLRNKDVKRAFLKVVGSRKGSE
Method in brief: (§1)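 Values were gathered from published papers (main text and supplementary material), with extra details requested from the original authors when needed, and checked for typos and inconsistencies. Each receptor–molecule pair is called responsive (active) if the original authors judged the measured signal statistically different from baseline, and non-responsive (inactive) otherwise. Assay methods varied by source, often transient mammalian cell-line luciferase assays. Recorded details include cell line, G-protein, co-transfected protein and tags.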

[2] = biological target: T2, UniProt L7N210
T2 sequence (whole entry): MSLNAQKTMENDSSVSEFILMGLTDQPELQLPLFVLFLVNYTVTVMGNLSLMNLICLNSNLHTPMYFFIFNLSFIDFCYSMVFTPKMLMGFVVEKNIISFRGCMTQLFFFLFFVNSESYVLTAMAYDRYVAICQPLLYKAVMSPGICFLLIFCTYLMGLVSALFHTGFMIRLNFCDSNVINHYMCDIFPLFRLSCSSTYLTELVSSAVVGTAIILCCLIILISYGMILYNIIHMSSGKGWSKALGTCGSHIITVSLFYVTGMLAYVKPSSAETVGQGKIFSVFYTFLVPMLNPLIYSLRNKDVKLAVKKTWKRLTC
Method in brief: as §1

[3] = biological target: T3, UniProt Q3KPB0
T3 sequence (whole entry): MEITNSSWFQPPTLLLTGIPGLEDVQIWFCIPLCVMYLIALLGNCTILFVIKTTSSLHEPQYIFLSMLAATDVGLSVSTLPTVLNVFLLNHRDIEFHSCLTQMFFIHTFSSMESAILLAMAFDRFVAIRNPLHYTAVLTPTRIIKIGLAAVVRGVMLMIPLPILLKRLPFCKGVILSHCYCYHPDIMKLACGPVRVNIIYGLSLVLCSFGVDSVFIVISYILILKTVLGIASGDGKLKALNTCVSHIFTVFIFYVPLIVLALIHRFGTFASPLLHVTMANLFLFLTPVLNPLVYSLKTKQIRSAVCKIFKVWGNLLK
Method in brief: as §1

[4] = biological target: T4, UniProt Q3U0P3
T4 sequence (whole entry): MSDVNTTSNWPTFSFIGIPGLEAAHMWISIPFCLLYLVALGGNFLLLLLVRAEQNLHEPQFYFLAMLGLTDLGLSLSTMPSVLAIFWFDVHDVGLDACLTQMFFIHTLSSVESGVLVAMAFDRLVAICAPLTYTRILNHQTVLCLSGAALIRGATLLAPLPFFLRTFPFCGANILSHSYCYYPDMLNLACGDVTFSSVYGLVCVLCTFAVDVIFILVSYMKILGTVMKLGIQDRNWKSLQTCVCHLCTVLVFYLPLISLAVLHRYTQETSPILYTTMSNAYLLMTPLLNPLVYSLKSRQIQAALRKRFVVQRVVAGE
Method in brief: as §1

[5] = biological target: T5, UniProt Q7TQU8
T5 sequence (whole entry): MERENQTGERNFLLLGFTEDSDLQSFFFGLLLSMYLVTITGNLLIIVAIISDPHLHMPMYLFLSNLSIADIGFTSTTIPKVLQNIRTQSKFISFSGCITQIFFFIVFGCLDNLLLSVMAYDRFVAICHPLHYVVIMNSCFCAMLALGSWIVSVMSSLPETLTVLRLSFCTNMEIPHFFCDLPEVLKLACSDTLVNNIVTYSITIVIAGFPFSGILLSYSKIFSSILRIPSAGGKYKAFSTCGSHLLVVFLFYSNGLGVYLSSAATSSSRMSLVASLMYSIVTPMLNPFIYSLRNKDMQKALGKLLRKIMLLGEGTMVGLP
Method in brief: as §1

[6] = biological target: T6, UniProt Q7TR79
T6 sequence (whole entry): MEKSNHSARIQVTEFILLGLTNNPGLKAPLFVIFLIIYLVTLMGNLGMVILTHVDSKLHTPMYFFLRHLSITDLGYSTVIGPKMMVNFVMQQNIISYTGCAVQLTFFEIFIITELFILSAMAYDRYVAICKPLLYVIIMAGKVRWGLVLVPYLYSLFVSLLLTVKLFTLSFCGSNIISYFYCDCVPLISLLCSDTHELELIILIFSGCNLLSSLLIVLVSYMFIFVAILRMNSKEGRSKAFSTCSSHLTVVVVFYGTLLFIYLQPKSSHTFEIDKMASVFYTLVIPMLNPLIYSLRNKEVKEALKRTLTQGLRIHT
Method in brief: as §1

[7] = biological target: T7, UniProt Q7TQV4
T7 sequence (whole entry): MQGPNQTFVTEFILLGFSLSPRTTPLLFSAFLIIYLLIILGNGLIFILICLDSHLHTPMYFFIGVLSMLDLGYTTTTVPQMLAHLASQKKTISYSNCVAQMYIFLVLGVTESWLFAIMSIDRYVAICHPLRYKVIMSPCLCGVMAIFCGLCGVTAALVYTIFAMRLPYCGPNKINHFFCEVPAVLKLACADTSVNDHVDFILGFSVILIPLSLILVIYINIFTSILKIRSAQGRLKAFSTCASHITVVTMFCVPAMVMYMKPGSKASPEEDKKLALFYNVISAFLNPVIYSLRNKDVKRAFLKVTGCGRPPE
Method in brief: as §1

[8] = biological target: T8, UniProt Q7TR71
T8 sequence (whole entry): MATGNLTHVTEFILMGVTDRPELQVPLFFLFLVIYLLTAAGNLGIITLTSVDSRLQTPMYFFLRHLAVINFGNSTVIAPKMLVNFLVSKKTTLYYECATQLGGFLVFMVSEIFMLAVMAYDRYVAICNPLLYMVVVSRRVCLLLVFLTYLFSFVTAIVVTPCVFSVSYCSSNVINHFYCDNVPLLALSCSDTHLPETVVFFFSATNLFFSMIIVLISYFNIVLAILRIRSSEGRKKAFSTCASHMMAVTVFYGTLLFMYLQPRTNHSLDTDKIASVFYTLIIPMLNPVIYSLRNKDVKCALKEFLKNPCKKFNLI
Method in brief: as §1

[9] = biological target: T9, UniProt Q7TRA3
T9 sequence (whole entry): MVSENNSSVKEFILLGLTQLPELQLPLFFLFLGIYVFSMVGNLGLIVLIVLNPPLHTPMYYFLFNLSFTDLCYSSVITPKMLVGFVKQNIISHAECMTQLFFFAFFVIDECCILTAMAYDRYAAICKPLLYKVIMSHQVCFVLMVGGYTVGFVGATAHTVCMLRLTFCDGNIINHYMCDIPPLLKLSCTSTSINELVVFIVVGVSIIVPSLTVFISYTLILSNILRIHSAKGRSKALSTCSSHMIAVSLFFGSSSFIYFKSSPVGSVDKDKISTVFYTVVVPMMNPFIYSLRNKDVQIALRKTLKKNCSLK
Method in brief: as §1

[10] = biological target: T10, UniProt Q7TRE4
T10 sequence (whole entry): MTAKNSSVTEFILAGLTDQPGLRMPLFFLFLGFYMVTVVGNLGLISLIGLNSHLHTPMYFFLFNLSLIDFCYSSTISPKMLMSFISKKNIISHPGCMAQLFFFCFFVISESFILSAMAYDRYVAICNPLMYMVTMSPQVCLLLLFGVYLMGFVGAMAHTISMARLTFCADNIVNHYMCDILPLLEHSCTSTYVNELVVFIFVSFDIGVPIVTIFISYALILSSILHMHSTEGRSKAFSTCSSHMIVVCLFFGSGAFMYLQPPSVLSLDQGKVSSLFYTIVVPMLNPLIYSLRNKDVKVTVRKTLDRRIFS
Method in brief: as §1

[11] = biological target: T11, UniProt Q7TRN9
T11 sequence (whole entry): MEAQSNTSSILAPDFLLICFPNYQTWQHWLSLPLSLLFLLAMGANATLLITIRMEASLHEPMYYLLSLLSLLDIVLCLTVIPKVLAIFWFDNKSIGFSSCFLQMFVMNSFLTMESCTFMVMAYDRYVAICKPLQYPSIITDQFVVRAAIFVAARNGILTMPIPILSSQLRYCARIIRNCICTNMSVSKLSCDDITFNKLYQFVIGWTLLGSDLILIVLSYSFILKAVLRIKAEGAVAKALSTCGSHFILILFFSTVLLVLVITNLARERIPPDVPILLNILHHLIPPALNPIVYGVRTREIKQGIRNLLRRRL
Method in brief: as §1

[12] = biological target: T12, UniProt Q7TRM0
T12 sequence (whole entry): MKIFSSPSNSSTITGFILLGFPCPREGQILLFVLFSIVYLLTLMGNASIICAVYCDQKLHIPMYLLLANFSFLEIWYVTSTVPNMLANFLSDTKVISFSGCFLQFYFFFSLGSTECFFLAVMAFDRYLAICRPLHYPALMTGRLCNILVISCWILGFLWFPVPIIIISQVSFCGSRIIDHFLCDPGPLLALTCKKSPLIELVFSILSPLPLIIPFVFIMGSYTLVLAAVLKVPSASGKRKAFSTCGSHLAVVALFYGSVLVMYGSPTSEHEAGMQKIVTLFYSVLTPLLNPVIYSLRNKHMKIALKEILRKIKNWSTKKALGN
Method in brief: as §1

Measured: odorant receptor agonist call

CCCCCCC(C=O)=Cc1ccccc1
inactive: [1] | [2] | [3] | [4] | [5] | [6]

CCC(=O)C(=O)CC
not listed: [11] | [12]
inactive: all other assays above

CCCCCCO
not listed: [12]
inactive: all other assays above

CCCCCOC(=O)CCC
inactive: [1] | [2] | [3] | [4] | [5] | [6]

CCCCCC1=C(C)CCC1=O
not listed: [11] | [12]
inactive: all other assays above

CCCCCCCO
not listed: [12]
inactive: all other assays above

CCCC(=O)C(C)=O
not listed: [11] | [12]
inactive: all other assays above

CCCCCCCCCCO
not listed: [11] | [12]
inactive: all other assays above

CCCCCCCCCO
active: [11]
inactive: all other assays above

c1ccccc1
not listed: [11] | [12]
inactive: all other assays above

CCCCCCCCC=CC=O
inactive: [1] | [2] | [3] | [4] | [5] | [6]

CC1(C)CC(=O)CC(=O)C1
inactive: [1] | [2] | [3] | [4] | [5] | [6]

CCCC=O
inactive: [1] | [2] | [3] | [4] | [5] | [6]

CC(C)=C1CCC(C)CC1=O (configuration not stated)
inactive: [1] | [2] | [3] | [4] | [5] | [6]

C=C(C)C1CC=C(C)CC1 (configuration not stated)
inactive: [1] | [2] | [3] | [4] | [5] | [6]

CC(=O)OCc1ccc2c(c1)OCO2
inactive: [1] | [3] | [4] | [5] | [6]
active: [2]

Cc1ccc(C(C)C)cc1
inactive: [1] | [2] | [3] | [4] | [5] | [6]

Cc1ccc(OC(=O)C(C)C)cc1
inactive: [1] | [2] | [3] | [4] | [5] | [6]

CCc1occc(=O)c1O
inactive: [3] | [4] | [5] | [6]
active: [1] | [2]

CC=CC(=O)C1=C(C)CCCC1(C)C
inactive: [1] | [2] | [3] | [4] | [5] | [6]

C=C1C2CCC(C2)C1(C)C (configuration not stated)
inactive: [1] | [2] | [3] | [4] | [5] | [6]

CCCCCCCCOC=O
inactive: [1] | [2] | [3] | [4] | [5] | [6]

CCCCCOC(=O)CC
inactive: [1] | [2] | [3] | [4] | [5] | [6]

c1ccc2ncccc2c1
active: [1] | [2]
inactive: [3] | [4] | [5] | [6]

CCCCC=O
inactive: [1] | [2] | [3] | [4] | [5] | [6]

OCCCCCCCCCO
inactive: [1] | [2] | [3] | [4] | [5] | [6]
